# Test results taken from ChEMBL document CHEMBL3243961, “Synthesis and biological activity of 8-arylergolines” (1977).
# The source made the active and inactive calls. The calls are words filed in the database; no cut-off is given here.
# What was measured:
# Rattus norvegicus [1] = test: Decrease in prolactin level in rat serum at 1 mg, ip by radioimmunoassay; type: functional
# How it was run: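 Rats received test compound ip at 1 mg per rat. Serum prolactin was then measured by radioimmunoassay, and the result was expressed as the percent drop in serum prolactin.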
# Rattus norvegicus [2] = test: Antidepressant activity in rat assessed as antimuricidal activity at 10 mg/kg, ip; type: functional, organism-based; set-up: dose 10 mg/kg
# How it was run: (§1)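 Rats screened in an antimuricidal (mouse-killing) test, used as a possible indicator of antidepressant activity.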
# Rattus norvegicus [3] = species: Rattus norvegicus; test: Oxytocic activity in rat uterus smooth muscle up to 10 ug/ml; type: functional, tissue-based; settings: Muscle tissue
# [4] = target: T1, Adrenergic receptor alpha (Rattus norvegicus) (UniProt P15823+P23944+P43140+P22086+P19328+P22909); test: Blockade of alpha-adrenoceptor in rat aorta assessed as rightward shift in norepinephrine dose response curve; type: tissue-based
# [5] = target: Serotonin (5-HT) receptor (Rattus norvegicus) (UniProt P35563+P35365+P32305+P31388+Q9JJ16+P28564+P30994+Q62758+P08909+P14842+P30940+P35364+P19327+P28565); test: Inhibition of 5-HT receptor in rat stomach fundus relative to methysergide; type: tissue-based
# [6] = target: T1, Adrenergic receptor alpha (Rattus norvegicus); test: Blockade of alpha-adrenoceptor in rat aorta; type: tissue-based
# Rattus norvegicus [7] = test: Antidepressant activity in rat assessed as antimuricidal activity at 5 mg/kg, ip; type: functional, organism-based; set-up: dose 5 mg/kg; how it was run: as §1
# Rattus norvegicus [8] = test: Decrease in prolactin level in rat serum at 10 ug, ip by radioimmunoassay; type: functional
# Rattus norvegicus [9] = test: Antidepressant activity in rat assessed as antimuricidal activity at 20 mg/kg, ip; type: functional, organism-based; set-up: dose 20 mg/kg; how it was run: as §1
# Rattus norvegicus [10] = test: Antidepressant activity in rat assessed as antimuricidal activity at 0.625 mg/kg, ip; type: functional, organism-based; set-up: dose 0.625 mg/kg
smiles,measurement,setting,value
CN1C[C@H](c2ccc3c(c2)OCO3)C=C2c3cccc4[nH]cc(c34)C[C@H]21,inhibition,Rattus norvegicus [1],inactive
same,Activity,Rattus norvegicus [2],Active
same,Activity,Rattus norvegicus [3],inactive
same,fold change (FC),[4],2
same,5-HT antagonist potency relative to methysergide,[5],50%
CN1CC(c2ccc(O)cc2)C=C2c3cccc4c3[C@@H](CN4)C[C@H]21 (stereo partly drawn),Activity,Rattus norvegicus [3],inactive
COc1ccc([C@@H]2C=C3c4cccc5[nH]cc(c45)C[C@H]3N(C)C2)cc1.O=C(O)/C=C\C(=O)O,inhibition (INH),Rattus norvegicus [1],81%
same,Activity,Rattus norvegicus [2],Active
same,Activity,Rattus norvegicus [3],inactive
same,inhibition,[6],Active
same,5-HT antagonist potency relative to methysergide,[5],100%
CN1CC(c2ccc(Cl)cc2)C=C2c3cccc4c3[C@@H](CN4)C[C@H]21 (stereo partly drawn),Activity,Rattus norvegicus [3],inactive
Cc1ccc([C@@H]2C=C3c4cccc5[nH]cc(c45)C[C@H]3N(C)C2)cc1,Activity,Rattus norvegicus [3],inactive
CN1C[C@H](c2ccccc2)C=C2c3cccc4c3[C@@H](CN4)C[C@H]21,Activity,Rattus norvegicus [3],inactive
CN1C[C@H](c2ccc3c(c2)OCO3)C=C2c3cccc4c3[C@@H](CN4)C[C@H]21,Activity,Rattus norvegicus [3],inactive
CN1C[C@H](c2ccccc2)C=C2c3cccc4[nH]cc(c34)C[C@H]21.O=C(O)/C=C\C(=O)O,inhibition (INH),Rattus norvegicus [1],71%
same,Activity,Rattus norvegicus [7],Active
same,Activity,Rattus norvegicus [3],inactive
same,fold change (FC),[4],2
same,5-HT antagonist potency relative to methysergide,[5],50%
CC(C)[C@H]1C(=O)N2CCC[C@H]2[C@]2(O)O[C@](NC(=O)[C@@H]3C=C4c5cccc6[nH]cc(c56)C[C@H]4N(C)C3)(C(C)C)C(=O)N12 [ERGOCORNINE],inhibition (INH),Rattus norvegicus [8],60%
COc1ccc([C@@H]2C=C3c4cccc5c4[C@@H](CN5)C[C@H]3N(C)C2)cc1,Activity,Rattus norvegicus [3],inactive
CN1C[C@@H](c2ccc3c(c2)OCO3)C=C2c3cccc4c3[C@@H](CN4)C[C@H]21,Activity,Rattus norvegicus [3],inactive
CN1C[C@@H](c2ccccc2)C=C2c3cccc4c3[C@@H](CN4)C[C@H]21,Activity,Rattus norvegicus [3],inactive
CN1C[C@@H](c2ccccc2)C=C2c3cccc4[nH]cc(c34)C[C@H]21.O=C(O)/C=C\C(=O)O,inhibition (INH),Rattus norvegicus [1],88%
same,Activity,Rattus norvegicus [9],inactive
same,Activity,Rattus norvegicus [3],inactive
same,inhibition,[6],Active
same,5-HT antagonist potency relative to methysergide,[5],10%
Cc1ccc([C@@H]2C=C3c4cccc5c4[C@@H](CN5)C[C@H]3N(C)C2)cc1,Activity,Rattus norvegicus [3],inactive
Cc1ccc([C@H]2C=C3c4cccc5c4[C@@H](CN5)C[C@H]3N(C)C2)cc1,Activity,Rattus norvegicus [3],inactive
CN1CCC=C2c3cccc4[nH]cc(c34)CC21 (racemic),Activity,Rattus norvegicus [10],Active
COc1ccc([C@H]2C=C3c4cccc5c4[C@@H](CN5)C[C@H]3N(C)C2)cc1,Activity,Rattus norvegicus [3],inactive
